Rows were chosen to be rich in hits. Some 4.5% of all compounds tested hit in one or more screens of this group.
CHOP inh = inhibitors of CHOP promoter induction, primary screen, cell-based, unfolded protein response, luciferase reporter; CHO-K1 CHOP-promoter luciferase, tunicamycin-induced, 15-18 h; inhibition, % at 10 µM; 3.8% of 220,000 active; AID 2732, 2010;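 active = compounds that reduced the stress-induced luciferase reporter signal by more than about 70% of percent inhibition, limit read from the data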;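 note: 0% = tunicamycin plus vehicle and 100% = wells without tunicamycin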
M18AAP inhibitor = PfM18AAP inhibitors, malaria aminopeptidase, primary screen, biochemical, QFRET, recombinant enzyme | H-Glu-NHMec fluorogenic cleavage | inhibition, % at 7.35 µM | 1.2% of 290,000 active | AID 1822, 2009;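 active = inhibition above the campaign mean inhibition over all tested compounds plus 3 SD, cut at about 28% in these data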;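 note: 0% = plate median of test compound wells and 100% = 2 mM ZnCl2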
p97 inhibitor = inhibitors of human p97 ATPase, primary screen, biochemical. Transitional endoplasmic reticulum ATPase (Homo sapiens), P55072. recombinant p97 ATPase, Kinase-Glo ATP luminescence, 3 h. inhibition, % at 8 µM. 0.42% of 220,000 active. AID 1481, 2009; in the data active = inhibition above about 15%;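 note: 0% = DMSO vehicle and 100% = wells lacking enzyme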
Target sequence (P55072 whole entry, looked up): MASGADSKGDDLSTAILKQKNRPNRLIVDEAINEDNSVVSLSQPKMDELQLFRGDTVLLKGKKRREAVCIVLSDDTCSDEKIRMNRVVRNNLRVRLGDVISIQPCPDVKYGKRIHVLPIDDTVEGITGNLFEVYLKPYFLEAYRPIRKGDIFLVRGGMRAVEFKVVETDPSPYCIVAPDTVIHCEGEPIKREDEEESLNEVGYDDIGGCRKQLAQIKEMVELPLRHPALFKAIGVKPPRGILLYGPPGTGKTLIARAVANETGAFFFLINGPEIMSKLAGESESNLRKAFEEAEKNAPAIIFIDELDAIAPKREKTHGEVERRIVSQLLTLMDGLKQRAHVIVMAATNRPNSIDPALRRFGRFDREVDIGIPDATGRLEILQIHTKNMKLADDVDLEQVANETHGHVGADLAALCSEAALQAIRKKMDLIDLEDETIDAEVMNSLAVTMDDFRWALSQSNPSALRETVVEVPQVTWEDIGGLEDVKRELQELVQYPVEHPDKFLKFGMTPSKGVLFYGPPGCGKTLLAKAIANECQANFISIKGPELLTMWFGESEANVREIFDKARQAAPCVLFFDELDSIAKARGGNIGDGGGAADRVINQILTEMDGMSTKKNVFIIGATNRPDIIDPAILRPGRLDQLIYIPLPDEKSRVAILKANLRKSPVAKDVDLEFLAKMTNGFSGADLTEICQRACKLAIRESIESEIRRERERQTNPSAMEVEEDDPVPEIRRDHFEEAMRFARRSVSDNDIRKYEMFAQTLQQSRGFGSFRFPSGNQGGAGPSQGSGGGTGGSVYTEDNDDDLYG
HCV NS3 hel inh = inhibitors of HCV NS3 helicase, primary screen, biochemical, Cy5 molecular beacon fluorescence. Hepatitis C virus NS3 helicase. NS3 helicase DNA unwinding. inhibition, % at 10.9 µM. 0.56% of 290,000 active. AID 1800, 2009;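 active = inhibition above the mean of all tested compounds plus 3 SD, set per campaign, cut at about 35% in these data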;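 note: 0% = DMSO wells and 100% = thioflavine S control wells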
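test system = hepatitis C virus NS3 helicase domain fragment enzyme | reagent = annealed dual-labelled DNA beacon duplex, ATP-started | times = 1 h at 25 °C | detection = Cy5 fluorescence, 0 and 60 min reads | read-out basis = percent inhibition from t60/t0 fluorescence ratio | control set = DMSO and thioflavine S | replication = one well per compound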
XBP1 UPR activ = activators of adaptive XBP1 UPR arm, primary screen, cell-based, CHO-XBP1 luciferase reporter, luminescence, uHTS; IRE1-XBP1 UPR activation; percent of tunicamycin response, DMSO as zero; activation, % at 20 µM; 0.33% of 330,000 active;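 active = versus positive control, 20 µM dose yields 30% or more activation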;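 note: 100% = tunicamycin at 10 µg/mL and 0% = DMSO only wells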
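Material: IRE1-XBP1 luciferase reporter CHO line / Quantity: one thousand reporter cells per well / Buffer or medium: F12 with 10% serum / Compound: 20 µM single concentration, DMSO 1% / Times: 6 h treatment, 37 °C / Detection: Steady-Glo luciferase glow luminescence, 10 min after reagent addition / Benchmarks: tunicamycin high, DMSO low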
CHOP UPR activ = activators of apoptotic CHOP UPR arm, primary screen, cell-based, CHO-CHOP luciferase reporter, luminescence, uHTS. UPR activation; percent of tunicamycin response over DMSO baseline. AID 449763, 2010. activation, % at 10 µM. 0.34% of 330,000 active;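 active = at 10 µM dose, activation of 40% or more, normalized to positive control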;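 note: 100% = tunicamycin at 10 µg/mL and 0% = DMSO alone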
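System: CHO CHOP reporter cells. Amount: 500 cells per well. Buffer or medium: F12 medium, 10% FBS. Compound dosing: one dose, 10 µM in 0.5% DMSO. Incubation: 6 h compound exposure at 37 °C after overnight seeding. Technique: Steady-Glo luciferase luminescence. Benchmarks: tunicamycin and DMSO controls.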
XBP1 UPR conf = IRE1-XBP1 UPR arm activators, confirmation, cell-based, CHO-XBP1 luciferase reporter, luminescence, single concentration | shares compounds with XBP1 UPR activ | activation, % at 20 µM | 63% of 1,000 active | AID 485299, 2010;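 active = reporter signal at least 30% of the positive control's activation in two or more of four replicate wells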;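 note: plate controls were DMSO negative control for no effect and tunicamycin 10 µg/mL positive control for full effect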
* marks the source's active call; other numbers are inactive results; · = no result shown.

SMILES | CHOP inh | M18AAP inhibitor | p97 inhibitor | HCV NS3 hel inh | XBP1 UPR activ | CHOP UPR activ | XBP1 UPR conf
CCOc1ccc(C(=O)Nc2cc(C)c3c(=O)oc4ccccc4c3n2)cc1 | -4 | -3 | 10 | -7 | 52* | 0 | 2
Cc1ccc2nc(Nc3nc(-c4ccccc4)cc(=O)[nH]3)nc(C)c2c1 | 48 | 2 | -1 | 0 | 67* | 5 | 72*
CCOP(=O)(OCC)C(NC(=O)/C=C/c1ccc(OC)cc1)c1ccccc1 (centres undefined) | -6 | 3 | 0 | 5 | -4 | 1 | ·
Cc1cccc(OCC(=O)Nc2ccc3c(c2)nc2n3CCOC2)c1 | · | -4 | · | 4 | 1 | 4 | ·
CCN(CC)CCNC(=O)c1cc(-c2ccco2)nc2ccccc12 | 1 | -7 | -3 | -12 | -2 | -1 | ·
CC1=NN(C(N)=S)C(=O)C1N=Nc1ccc(F)cc1 (centres undefined) | · | 14 | · | 8 | 5 | 3 | ·
COc1ccc(NC(=O)CSc2n[nH]c(-c3ccncc3)n2)cc1Cl | · | · | · | · | 1 | -1 | ·
COc1ccc(CCn2c(=S)[nH]c3cc(C(=O)NCc4ccco4)ccc3c2=O)cc1OC | 96* | 20 | -1 | 0 | 62* | 5 | 66*
Cc1ccc(NC(=O)CSc2nc3ccccc3c3nc4ccccc4n23)cc1 | 9 | 1 | 4 | -2 | 93* | 39 | 200*
O=C(CSc1ccc2nnc(-c3ccc(Cl)cc3)n2n1)N1CCCc2ccccc21 | 23 | 0 | 3 | 3 | 50* | 3 | 18
CCOC(=O)C1=C(CC)OC(N)=C(C#N)C1c1ccc(OC)c(C)c1OC (centres undefined) | 0 | -1 | -2 | 5 | -1 | 0 | ·
CC(C)(c1ccccc1)c1ccc(OCC(O)CNC2CCN(Cc3ccccc3)CC2)cc1 (centres undefined) | 11 | 0 | 2 | -71 | 53* | 12 | 9
Cc1c(O)ccc(/C=N/Nc2nc(-c3cccnc3)nc3ccccc23)c1O | 24 | 29* | 12 | -25 | 36* | 9 | 28
C=Cn1ccnc1CC(O)c1ccc(OC)cc1 (centres undefined) | · | · | · | · | 0 | -2 | ·
COC(=O)c1c(NC(=O)C(C)(C)C)sc2c1C(C(=O)OC)CC2 (centres undefined) | 30 | 2 | 4 | -2 | 1 | 1 | ·
O=C(Nc1nc(-c2cccnc2)cs1)c1cccc([N+](=O)[O-])c1 | 88* | -6 | 4 | 0 | 31* | 7 | 11
CCN(CC)c1ccc(-c2nn3c(-c4ccccc4OC)nnc3s2)cc1 | · | 0 | -3 | -37 | 30* | 2 | 32*
CC/C(C)=N/NS(=O)(=O)c1ccc(C)c([N+](=O)[O-])c1 | -21 | -1 | 4 | -1 | 3 | 0 | ·
COc1ccc(/C=C2\SC(=S)N(CCCC(=O)Nc3cc(C)on3)C2=O)cc1OC | · | -6 | · | 27 | 42* | 1 | 2
Cc1ccc(-c2cc(C(F)F)nc3sc4c(=O)[nH]cnc4c23)cc1 | · | · | · | · | 44* | 26 | 19
O=C(NCc1ccccn1)c1ccc(OC2CCN(Cc3ccc(F)cc3F)CC2)cc1 | · | 4 | · | -2 | -4 | -1 | ·
CCOc1ccc(-c2nc(N)ncc2-c2ccc(OC)cc2)c(O)c1 | 44 | 5 | -3 | -10 | -3 | -1 | ·
O=C(N[C@@H]1C/C=C\C[C@H](CC(=O)N(CCO)Cc2ccccc2)C(=O)N[C@@H](Cc2ccccc2)COC1=O)OCC1c2ccccc2-c2ccccc21 | · | · | · | · | 50* | 33 | 13
CCOC(=O)C(=O)Nc1ncc(Cl)s1 | 4 | 3 | 6 | 6 | -2 | 3 | ·
